The record followed here is ChEMBL document CHEMBL4316598, “Synthesis, antiproliferative and apoptosis induction potential activities of novel bis(indolyl)hydrazide-hydrazone derivatives” (Bioorg Med Chem, 2019).

Activity calls are given as the source filed them. The calls are words filed in the database; no cut-off is given here.

The test system of one assay is MCF7. In words: Induction of apoptosis in human MCF7 cells assessed as viable cells at 1 uM after 12 hrs by annexin-V FITC/propidium iodide staining based flow cytometric analysis relative to control. In kind it is functional. To be noted: MCF7, 12 h, read-out: Activity. The method, boiled down: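 Cells were grown in DMEM with 10% heat-inactivated FBS at 37 °C and 5% CO₂, then plated at 500,000 cells/well in 24-well plates. They were treated from a DMSO stock (DMSO ≤0.1%) for 8, 12 or 16 h. After a PBS wash, cells were resuspended in binding buffer (10 mM HEPES pH 7.4, 2.5 mM CaCl₂, 140 mM NaCl, 0.1% BSA), stained 40 min with FITC-annexin V, then with PI, and run on the flow cytometer immediately. Values are the mean of three independent experiments.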
A general note: A flow cytometer gives signals particle by particle.

A further assay is filed under the species Homo sapiens. Description: Inhibition of PKA phosphorylation (unknown origin) after 5 to 60 mins by bioluminescence assay. The method, boiled down:
(§1)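 Kinase activity measured with compound at 1, 5, 10 and 50 μM, using a Kinase Reaction Rate Kit. Phosphorylation was followed by bioluminescent monitoring of ATP consumption, with light read at 5 min and 1 h. Staurosporine served as positive control. Data given as % kinase inhibition (% of control activity), from two separate experiments.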

Assay [1] has as its target Tyrosine-protein kinase ABL1 (Homo sapiens) (UniProt P00519). Description: Inhibition of ABL phosphorylation (unknown origin) at 50 uM after 5 to 60 mins by bioluminescence assay. The method in brief:
as §1

Sequence of Tyrosine-protein kinase ABL1 (Homo sapiens) (P00519 whole entry): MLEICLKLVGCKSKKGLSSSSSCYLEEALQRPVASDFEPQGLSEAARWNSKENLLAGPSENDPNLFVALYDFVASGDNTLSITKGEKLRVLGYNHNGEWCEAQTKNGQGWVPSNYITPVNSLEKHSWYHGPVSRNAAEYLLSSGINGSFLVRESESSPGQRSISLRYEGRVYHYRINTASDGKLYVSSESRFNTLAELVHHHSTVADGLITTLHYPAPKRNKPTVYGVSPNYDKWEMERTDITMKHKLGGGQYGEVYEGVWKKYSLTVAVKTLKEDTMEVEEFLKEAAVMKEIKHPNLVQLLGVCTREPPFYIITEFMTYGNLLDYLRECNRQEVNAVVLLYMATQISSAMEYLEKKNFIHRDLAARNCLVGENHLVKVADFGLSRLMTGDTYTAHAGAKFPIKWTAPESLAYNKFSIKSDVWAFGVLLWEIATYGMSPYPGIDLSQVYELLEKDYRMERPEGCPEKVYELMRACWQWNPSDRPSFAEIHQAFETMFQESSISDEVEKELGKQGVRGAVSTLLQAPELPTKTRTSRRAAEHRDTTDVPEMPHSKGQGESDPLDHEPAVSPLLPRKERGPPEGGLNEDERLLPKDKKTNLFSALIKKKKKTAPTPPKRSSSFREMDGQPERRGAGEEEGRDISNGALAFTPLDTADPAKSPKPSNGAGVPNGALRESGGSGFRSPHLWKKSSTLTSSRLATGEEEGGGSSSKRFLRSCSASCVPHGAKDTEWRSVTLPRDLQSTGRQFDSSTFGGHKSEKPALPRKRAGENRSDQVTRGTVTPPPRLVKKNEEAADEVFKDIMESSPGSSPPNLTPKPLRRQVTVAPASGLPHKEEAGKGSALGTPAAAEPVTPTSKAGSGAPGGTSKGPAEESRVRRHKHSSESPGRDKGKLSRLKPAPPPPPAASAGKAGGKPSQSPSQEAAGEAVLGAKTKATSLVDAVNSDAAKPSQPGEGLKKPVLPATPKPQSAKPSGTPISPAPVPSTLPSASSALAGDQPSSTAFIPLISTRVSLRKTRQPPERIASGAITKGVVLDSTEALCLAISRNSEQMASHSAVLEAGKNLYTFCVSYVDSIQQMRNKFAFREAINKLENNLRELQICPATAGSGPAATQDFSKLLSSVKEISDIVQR

Turning to `Cn1cc(/C=N\NC(=O)c2cn(C)c3ccc(Br)cc23)c2ccccc21`, in the assay with MCF7, the viability at 1 µM was 40.5%. For the same compound, the inhibition result in the assay listed under Homo sapiens is “Dose-dependent effect”. The inhibition entry in assay [1] is “Active”.
